Experimental data taken from article PMC9119696 (Nature chemical biology, 2021).

Tests used:
Pin1 = assay: Live cell competition pulldown; type: cell-based; details: PATU-8988T or HCT116 cells, 5 h
Method in brief: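 2.5 million cells per 10-cm plate, dosed next day with DMSO or test compound (5 h, or as indicated). Cells washed in cold PBS, scraped and lysed in HEPES pH 7.4/NP-40 buffer with TCEP. Lysate (500 µg) incubated with desthiobiotin probe (1 µM, 1 h, 4 °C), then streptavidin agarose (1.5 h, 4 °C). Pin1 pulldown detected by immunoblot.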

GST-Pin1 = GST-Pin1 (Homo sapiens, UniProt Q13526); assay: Competitive fluorescence polarization; type: binding; details: 14 h incubation with recombinant full-length Pin1
GST-Pin1, sequence (Q13526 whole entry): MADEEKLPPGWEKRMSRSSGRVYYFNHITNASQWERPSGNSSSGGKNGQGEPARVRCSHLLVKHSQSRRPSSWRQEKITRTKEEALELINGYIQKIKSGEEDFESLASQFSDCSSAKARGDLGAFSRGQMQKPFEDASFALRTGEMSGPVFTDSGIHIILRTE
Method in brief: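 GST-Pin1 (250 nM) preincubated 14 h at 4 °C with compound and 5 nM N-terminal fluorescein-labelled peptide probe (Bth-D-pThr-Pip-Nal). Buffer: 10 mM HEPES, 10 mM NaCl, 1% glycerol pH 7.4, 10 µg ml-1 BSA, 0.01% Tween-20, 1 mM DTT. Ki calculated from probe concentration, 85% probe bound and Pin1 concentration. Kinact from dose- and time-dependent runs. n = 3 samples ± s.e.m.; 2 experiments.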

PATU-8988T WT Pin1 cells = assay: 3D Matrigel dome antiproliferative assay; type: cell-based; details: 1 μM, 9-day treatment
Method in brief: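 1,000 cells per Matrigel dome, one dome per well, left 15 min at 37 °C to solidify. Medium with test compound renewed every 3 days. After 9 days, 3D CellTiter-Glo was added and the plate shaken 1 h at room temperature before reading luminescence. n = 9 biological replicates per condition.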

PATU-8988T cells = assay: Cell cycle analysis; type: cell-based; details: 2.5 μM, 4 days
Method in brief: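 PATU-8988T cells treated 4 days with DMSO (0.1%), test compound or a non-covalent analogue (each 2.5 µM), with medium replaced on day 3; run in triplicate or more. Pulsed with 10 µM BrdU for 1 h, then fixed in 70% ethanol and denatured in 2 M HCl/0.5% Triton X-100 (30 min, RT). Neutralised with 0.1 M Na2B4O7 pH 8.5 and stained overnight at 4 °C with anti-BrdU-FITC. Counterstained with propidium iodide plus RNase A (each 50 µg ml-1) and analysed by FACS.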

## CC(=O)N(CC(C)(C)C)C1CCS(=O)(=O)C1 (stereo not shown) [Sulfopin-AcA]
Pin1
  competition of Pin1 pulldown by DTB probe: unable to outcompete Pin1 pulldown
GST-Pin1
  competition in FP assay: inactive
PATU-8988T WT Pin1 cells
  antiproliferative activity in 3D Matrigel domes: showed no effect in any of the tested systems
PATU-8988T cells
  cells in S phase: did not show this effect
